Compounds with a hit are over-represented: about 3.9% of the library has one in this group of screens.
TAAR1 ag – agonists of human TAAR1; CHO RD-HGA16 TAAR1, Fluo-8 calcium fluorescence; vehicle wells 0%, saturating PEA agonist 100%; activation, % at 3 µM; 360,000 compounds, 0.99% hits; AID 624467;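 active means activation above the mean activation of all test compounds in the run plus 3 SD, cut at about 38% in these data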
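System: CHO-derived RD-HGA16 cells with stable Gα16 and human TAAR1 / Times: 17-24 h plating, Fluo-8 75 min 37 °C, 30 min RT / Technique: calcium-sensitive Fluo-8 signal, excitation 470-495, emission 515-575 nm / Measure: % activation relative to PEA EC100 response / Benchmarks: DMSO and PEA EC100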
TAAR1 antag – antagonists of human TAAR1; inhibition, % at 3 µM; AID 624466; 360,000 compounds, 1.5% hits; Q96RJ0; CHO RD-HGA16 TAAR1, Fluo-8 calcium fluorescence, antagonist;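 active means inhibition above a per-plate cutoff, the mean inhibition of test compounds on that plate plus 3 SD, cut at about 49% in these data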;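 further: 0% = DMSO plus EC80 beta-PEA response and 100% = DMSO alone without agonist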
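Assay system: RD-HGA16 CHO cells with stable hTAAR1 and Gα16 / Reagent: EC80 β-phenethylamine stimulus / Doses: 3 µM, single point / Timing: dye loading 75 min at 37 °C, then 30 min room temperature / Measured by: Fluo-8 intracellular calcium dye fluorescence, real-time kinetic reads / Controls: vehicle wells and EC80 agonist wells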
CHO parental Ca – counter-screen for OX1R antagonists: effect in parental CHO cells; AID 463079; inhibition, % at 5.6 µM; parental CHO-K1, ATP-induced calcium, Fluo-8 fluorescence; 330,000 compounds, 0.63% hits;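 active means inhibition above that plate's mean sample inhibition plus 3 SD, cut at about 26% in these data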;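 further: 0% = ATP-challenged DMSO wells and 100% = DMSO wells without ATP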
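Test system: parental CHO cells; detection: calcium-sensitive Fluo-8 fluorescence; evaluation: percent inhibition of calcium signal; also added: ATP as calcium-mobilizing challenge; repeats: one well per compound; control set: ATP-challenged DMSO wells low, unchallenged DMSO wells high; compound: single nominal dose of 5.6 µM per compound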
OX1R antag-1 – human HCRTR1 antagonism. O43613. CHO/OX1R cells, Fluo-8 calcium fluorescence, orexin A. inhibition, % at 5 µM. 330,000 compounds, 0.43% hits. AID 434989;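 active means inhibition above its plate's threshold, mean inhibition of all tested compounds on the plate plus 3 SD, cut at about 37% in these data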;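 further: 0% = orexin A challenge wells and 100% = SB-334867-A antagonist wells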
Target sequence (O43613 whole entry, looked up): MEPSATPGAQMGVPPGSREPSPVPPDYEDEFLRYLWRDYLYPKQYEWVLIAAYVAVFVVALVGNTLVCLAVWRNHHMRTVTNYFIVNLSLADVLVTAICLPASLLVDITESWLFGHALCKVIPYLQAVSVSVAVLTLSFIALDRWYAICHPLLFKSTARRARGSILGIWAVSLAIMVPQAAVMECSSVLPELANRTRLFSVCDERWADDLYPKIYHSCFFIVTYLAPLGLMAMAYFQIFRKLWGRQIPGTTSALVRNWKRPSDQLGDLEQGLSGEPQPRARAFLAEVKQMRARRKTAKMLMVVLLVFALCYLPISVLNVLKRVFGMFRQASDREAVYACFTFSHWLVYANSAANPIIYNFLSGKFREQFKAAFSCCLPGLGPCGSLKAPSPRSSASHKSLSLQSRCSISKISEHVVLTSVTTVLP
OX1R antag-2 – blocks the human orexin 1 receptor; O43613; OX1R-expressing cells, FRET antagonist read-out; inhibition, % at 6.6 µM; 330,000 compounds, 1.8% hits; AID 485270; in the data active means inhibition mostly above about 38%, no sharp cut-off; inactive means mostly below about 40%;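 further: 0% = agonist challenge alone and 100% = reference antagonist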
OX1R Ca confirm – OX1R (human) antagonism, confirmed. AID 492963. 1,100 compounds, 38% hits. inhibition, % at 5 µM. shares compounds with OX1R antag-1. CHO/OX1R cells, orexin A calcium Fluo-8 fluorescence; in the data active means inhibition above about 29%;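 further: 0% = agonist challenge alone and 100% = reference antagonist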
CHO Ca triplic – counter-screen for OX1R antagonists: effect in parental CHO cells; shares compounds with OX1R antag-1; parental CHO-K1, ATP-induced calcium, Fluo-8 fluorescence; inhibition, % at 5.6 µM; 1,100 compounds, 9.3% hits; AID 492965;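 active means inhibition above a per-plate limit, the mean inhibition of that plate's test compounds plus 3 SD, cut at about 25% in these data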;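 further: 0% = ATP challenge with DMSO and 100% = DMSO without ATP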
* marks the source's active call; other numbers are inactive results; . = no result shown.

SMILES | TAAR1 ag | TAAR1 antag | CHO parental Ca | OX1R antag-1 | OX1R antag-2 | OX1R Ca confirm | CHO Ca triplic
CSc1cccc(NC(=O)CN(C)S(=O)(=O)c2ccc(C)cc2)c1 | 6 | 12 | 30 | 51* | 78* | . | .
Cc1ccc(/C(N)=N/OC(=O)c2ccc3ccccc3c2)cc1 | 2 | -18 | -18 | -5 | 24 | . | .
CC(=O)N(CCc1ccccc1)c1ccc2c(c1)C1CC2CCN1C(=O)OCc1ccccc1 (stereo not given) | -1 | 45 | . | . | . | . | .
C[C@@H]1CN([C@H](C)CO)C(=O)CCCn2nncc2CO[C@H]1CN(C)CC1CC1 | 1 | -9 | . | . | . | . | .
Cc1ccc(C2c3[nH]c4ccccc4c3C[C@H]3C(=O)N(c4ccccc4C(=O)N4CCC(C(=O)O)CC4)C(=O)N23)cc1 (stereo not given in full) | 1 | -50 | -3 | 11 | 3 | . | .
CCn1c2c(n(C(C)=O)c1=O)C[C@@H](c1ccccc1)[C@@H](C)[C@@H](C(=O)N1CCCC1)C2 | 1 | -20 | . | . | . | . | .
CCOc1ccc(S(=O)(=O)Nc2cccc(C(=O)NCC(c3ccco3)N(C)C)c2)cc1 (stereo not given) | 6 | 2 | -15 | -26 | 22 | . | .
CC(C)c1ccc(CNc2cc(N3CCCC3)ccc2[N+](=O)[O-])cc1 | 1 | -8 | 8 | 53* | 8 | -7 | 39*
COc1ccc(NC(=O)CCc2nc(-c3ccc(C)cc3)no2)cc1Cl | 24 | 13 | 16 | 34 | 56 | 5 | 6
Cc1noc(C)c1COc1ccc(C(=O)OCC(=O)N2CC(=O)Nc3ccccc32)cc1 | 9 | 5 | -2 | 82* | 35 | 76* | -7
Cc1ccc(-c2csc(N3CCC(C(N)=O)CC3)n2)cc1 | 9 | 9 | -11 | -10 | 6 | . | .
C/C=C/c1cccc(-c2nc(C(=O)N3CCCCC3)cc3c2[C@@H](CCO)N(C(=O)NC(C)C)C3)c1 | -1 | 16 | . | . | . | . | .
COc1cccc(CNC(=O)c2ccc(CS(=O)Cc3ccccc3Cl)o2)c1 (stereo not given) | 10 | 16 | . | . | . | . | .
Cc1cccc(-c2nnc(-c3cccc(NC(=O)Cc4cccs4)c3)o2)c1 | 11 | 74* | 25 | 65* | 37 | 0 | -12
CCc1cc2c(nc1CC)CCCN2S(=O)(=O)c1ccc(C)cc1 | 5 | 4 | . | . | . | . | .
O=C(C(=O)N1CCC(CNC(=O)c2sc3ccccc3c2Cl)CC1)c1cccs1 | 3 | -14 | . | . | . | . | .
Cc1cc(C)n(C(N)=NC(=O)c2ccccc2)n1 | 2 | -19 | . | . | . | . | .
Cc1ccc(-c2nnc(SCC(=O)NCC3CCCO3)nc2-c2ccc(C)cc2)cc1 (stereo not given) | 3 | 1 | . | . | . | . | .
CC(Oc1ccc2c3c(c(=O)oc2c1)CCCC3)C(=O)NCc1ccccn1 (stereo not given) | 0 | 1 | -26 | 54* | 20 | -11 | -14
COCCn1c(C)cc(/C=C(\C#N)C(=O)OCC(=O)Nc2ccc(S(N)(=O)=O)cc2)c1C | 0 | -16 | . | . | . | . | .
COc1cccc2cc(-c3nc(-c4cccs4)cs3)c(=O)oc12 | 6 | 15 | -5 | 39 | 32 | 69* | -7
COc1cccc(-c2csc(N3CCN(C(=S)Nc4cccc(Cl)c4)CC3)n2)c1 | 6 | 33 | 6 | -22 | 25 | . | .
N#Cc1csc(CCNC(=O)c2ccccc2)n1 | 2 | -10 | . | . | . | . | .
Cc1nc2c(-c3ccc(Cl)cc3)cnn2c2c1CCC2 | 1 | -13 | -9 | 40* | 45 | 34* | -18
Cc1cc(C)cc(N=Cc2[nH]c3ccc(Br)c(Cl)c3c2O)c1 | 24 | 11 | -11 | 6 | 16 | . | .
COC(=O)c1cc2c(c3c4cc(F)ccc4n(S(=O)(=O)c4ccc(C)cc4)c13)C(=O)N(Cc1ccc(N(C)C)cc1)C2 | -2 | 4 | . | . | . | . | .

Screens as filed in PubChem.
